In brackets after ≈: the same amount, converted by molar mass.
What was measured:
Assay type in all cases: functional
Moraxella catarrhalis = assay: Antibacterial activity against Moraxella catarrhalis BC-3531
Procedure, shortened: (§1)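 MIC determined by broth microdilution following Clinical and Laboratory Standards Institute (formerly NCCLS) guidelines, across a panel of Gram-positive and fastidious Gram-negative organisms.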

Staphylococcus aureus = assay: Antibacterial activity against Staphylococcus aureus UC-76 SA-1; procedure, shortened: as §1
Escherichia coli = assay: Antibacterial activity against Escherichia coli by transcription and translation assay
Procedure, shortened: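 Coupled in vitro transcription and translation system from Escherichia coli with a luciferase reporter; inhibition is read as loss of luciferase signal.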

Haemophilus influenzae = assay: Antibacterial activity against Haemophilus influenzae HI3542; conditions: HI-3542; procedure, shortened: as §1
Enterococcus faecalis = assay: Antibacterial activity against Enterococcus faecalis MGH-2 EF1-1; procedure, shortened: as §1
Streptococcus pneumoniae = assay: Antibacterial activity against Streptococcus pneumoniae SVI SP-3; procedure, shortened: as §1
Streptococcus pyogenes = assay: Antibacterial activity against Streptococcus pyogenes C-203; procedure, shortened: as §1

Compound	MIC (Moraxella catarrhalis) [µg/mL]	MIC (Staphylococcus aureus) [µg/mL]	IC50 (Escherichia coli) [µM]	MIC (Haemophilus influenzae) [µg/mL]	MIC (Enterococcus faecalis) [µg/mL]	MIC (Streptococcus pneumoniae) [µg/mL]	MIC (Streptococcus pyogenes) [µg/mL]
CC(=O)NC[C@H]1CN(c2ccc3c(c2)CCCCC3)C(=O)O1	–	64 (≈ 212 µM)	8	–	> 64	8 (≈ 26.5 µM)	2 (≈ 6.61 µM)
CC(=O)NC[C@H]1CN(c2cc(F)c3c(c2F)CCCCC3=O)C(=O)O1	–	32 (≈ 90.8 µM)	14	–	16 (≈ 45.4 µM)	8 (≈ 22.7 µM)	16 (≈ 45.4 µM)
CC(=O)NC[C@H]1CN(c2cc(F)c3c(c2)CCCCC3=O)C(=O)O1	–	8 (≈ 23.9 µM)	9.4	–	4 (≈ 12 µM)	2 (≈ 5.98 µM)	2 (≈ 5.98 µM)
CC(=O)NC[C@H]1CN(c2ccc(N3CCOCC3)c(F)c2)C(=O)O1 [LINEZOLID]	–	–	3.3	16 (≈ 47.4 µM)	–	–	1 (≈ 2.96 µM)
CC(=O)NC[C@H]1CN(c2ccc3c(c2)CCCCC3=O)C(=O)O1	–	1 (≈ 3.16 µM)	3.9	–	0.5 (≈ 1.58 µM)	0.5 (≈ 1.58 µM)	0.5 (≈ 1.58 µM)
CC(=O)NC[C@H]1CN(c2ccc3c(c2)CCC/C(=C\c2ccncc2)C3=O)C(=O)O1	8 (≈ 19.7 µM)	1 (≈ 2.47 µM)	1.7	16 (≈ 39.5 µM)	1 (≈ 2.47 µM)	0.5 (≈ 1.23 µM)	–
CC(=O)NC[C@H]1CN(c2ccc(C(C)=O)cc2)C(=O)O1 [DUP-721]	–	2 (≈ 7.24 µM)	7.5	–	2 (≈ 7.24 µM)	2 (≈ 7.24 µM)	1 (≈ 3.62 µM)
CC(=O)NC[C@H]1CN(c2ccc3c(c2)CCCC=C3)C(=O)O1	–	1 (≈ 3.33 µM)	1.3	–	1 (≈ 3.33 µM)	0.5 (≈ 1.66 µM)	0.5 (≈ 1.66 µM)
CC(=O)NC[C@H]1CN(c2ccc3c(c2)CCC/C(=C\c2ccc(S(C)(=O)=O)cc2)C3=O)C(=O)O1	4 (≈ 8.29 µM)	1 (≈ 2.07 µM)	2.8	16 (≈ 33.2 µM)	0.5 (≈ 1.04 µM)	0.25 (≈ 0.518 µM)	–
CC(=O)NC[C@H]1CN(c2ccc3c(c2)CCCCCC3=O)C(=O)O1	–	4 (≈ 12.1 µM)	5.9	–	8 (≈ 24.2 µM)	4 (≈ 12.1 µM)	2 (≈ 6.05 µM)
CC(=O)NC[C@H]1CN(c2ccc3c(c2)CCC/C(=C\c2ccc(OCCN(C)C)cc2)C3=O)C(=O)O1	8 (≈ 16.3 µM)	2 (≈ 4.07 µM)	1.5	32 (≈ 65.1 µM)	2 (≈ 4.07 µM)	0.25 (≈ 0.509 µM)	–
CC(=O)NC[C@H]1CN(c2ccc3c(c2)CCC/C(=C\c2ccc(F)cc2)C3=O)C(=O)O1	2 (≈ 4.73 µM)	0.5 (≈ 1.18 µM)	2.7	2 (≈ 4.73 µM)	0.5 (≈ 1.18 µM)	0.25 (≈ 0.592 µM)	–
CC(=O)NC[C@H]1CN(c2ccc3c(c2)CCC/C(=C\c2ccc(CCO)cc2)C3=O)C(=O)O1	4 (≈ 8.92 µM)	1 (≈ 2.23 µM)	2.6	16 (≈ 35.7 µM)	0.5 (≈ 1.11 µM)	0.25 (≈ 0.557 µM)	–
CC(=O)NC[C@H]1CN(c2cnc3c(c2)CCCCC3=O)C(=O)O1	–	8 (≈ 25.2 µM)	13	–	8 (≈ 25.2 µM)	16 (≈ 50.4 µM)	4 (≈ 12.6 µM)
CC(=O)NC[C@H]1CN(c2ccc3c(c2)CCC/C(=C\c2ccsc2)C3=O)C(=O)O1	1 (≈ 2.44 µM)	2 (≈ 4.87 µM)	1.1	2 (≈ 4.87 µM)	0.5 (≈ 1.22 µM)	0.125 (≈ 0.305 µM)	–

Continued by falling MIC (Staphylococcus aureus), values first:

MIC (Moraxella catarrhalis) [µg/mL]	MIC (Staphylococcus aureus) [µg/mL]	IC50 (Escherichia coli) [µM]	MIC (Haemophilus influenzae) [µg/mL]	MIC (Enterococcus faecalis) [µg/mL]	MIC (Streptococcus pneumoniae) [µg/mL]	MIC (Streptococcus pyogenes) [µg/mL]	Compound
–	64 (≈ 191 µM)	90	–	64 (≈ 191 µM)	32 (≈ 95.7 µM)	32 (≈ 95.7 µM)	CC(=O)NC[C@H]1CN(c2cc3c(cc2F)C(=O)CCCC3)C(=O)O1
–	32 (≈ 106 µM)	4	–	16 (≈ 52.9 µM)	8 (≈ 26.5 µM)	16 (≈ 52.9 µM)	CC(=O)NC[C@H]1CN(c2ccc3c(c2)C(=O)CCC3)C(=O)O1
–	16 (≈ 47.9 µM)	8.9	–	8 (≈ 23.9 µM)	4 (≈ 12 µM)	8 (≈ 23.9 µM)	CC(=O)NC[C@H]1CN(c2ccc3c(c2F)CCCCC3=O)C(=O)O1
–	8 (≈ 27.7 µM)	21	–	8 (≈ 27.7 µM)	2 (≈ 6.94 µM)	2 (≈ 6.94 µM)	CC(=O)NC[C@H]1CN(c2ccc3c(c2)CCC3=O)C(=O)O1 [PNU-82965]
–	2 (≈ 6.28 µM)	9.3	–	2 (≈ 6.28 µM)	1 (≈ 3.14 µM)	1 (≈ 3.14 µM)	CC(=O)NC[C@H]1CN(c2cc(F)c3c(c2)CCCC=C3)C(=O)O1
4 (≈ 9.82 µM)	1 (≈ 2.45 µM)	1.6	16 (≈ 39.3 µM)	0.5 (≈ 1.23 µM)	0.25 (≈ 0.614 µM)	–	CC(=O)NC[C@H]1CN(c2ccc3c(c2)CCC/C(=C\c2cccn2C)C3=O)C(=O)O1
4 (≈ 7.91 µM)	1 (≈ 1.98 µM)	1.2	16 (≈ 31.6 µM)	0.5 (≈ 0.989 µM)	0.125 (≈ 0.247 µM)	–	CC(=O)NC[C@H]1CN(c2ccc3c(c2)CCC/C(=C\c2ccc(OCCCN(C)C)cc2)C3=O)C(=O)O1
4 (≈ 9.89 µM)	1 (≈ 2.47 µM)	2.7	16 (≈ 39.6 µM)	0.5 (≈ 1.24 µM)	0.25 (≈ 0.618 µM)	–	CC(=O)NC[C@H]1CN(c2ccc3c(c2)CCC/C(=C\c2ccccc2)C3=O)C(=O)O1
2 (≈ 4.66 µM)	0.5 (≈ 1.16 µM)	1.7	32 (≈ 74.5 µM)	0.25 (≈ 0.582 µM)	0.25 (≈ 0.582 µM)	–	CC(=O)NC[C@H]1CN(c2ccc3c(c2)CCC/C(=C\c2cccc(C#N)c2)C3=O)C(=O)O1
2 (≈ 4.76 µM)	0.5 (≈ 1.19 µM)	0.95	8 (≈ 19 µM)	0.5 (≈ 1.19 µM)	0.125 (≈ 0.297 µM)	–	CC(=O)NC[C@H]1CN(c2ccc3c(c2)CCC/C(=C\c2ccc(O)cc2)C3=O)C(=O)O1

From ChEMBL document CHEMBL1137280, “Synthesis and structure-activity studies of novel benzocycloheptanone oxazolidinone antibacterial agents” (Bioorg Med Chem Lett, 2006)
